Results reported in ChEMBL document CHEMBL4715745, “Synthesis and biological evaluation of novel FK228 analogues as potential isoform selective HDAC inhibitors” (Eur J Med Chem, 2016).

How the values were obtained:
SNB-78 = experiment: Growth inhibition of human SNB-78 cells measured after 48 hrs by sulforhodamine B assay; type: functional
Procedure, shortened: (§1)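 Panel of 39 human cancer cell lines tested at the Japanese Foundation for Cancer Research. Five concentrations per compound, spanning 10⁻¹¹–10⁻⁷ M, 10⁻¹⁰–10⁻⁶ M or 10⁻⁸–10⁻⁴ M, were used to build dose-response curves. GI₅₀ is the concentration giving 50% growth inhibition relative to control.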

PC-3 = experiment: Growth inhibition of human PC-3 cells measured after 48 hrs by sulforhodamine B assay; type: functional; procedure, shortened: as §1
RXF 631 = experiment: Growth inhibition of human RXF 631 cells measured after 48 hrs by sulforhodamine B assay; type: functional; procedure, shortened: as §1
MKN-7 = experiment: Growth inhibition of human MKN-7 cells measured after 48 hrs by sulforhodamine B assay; type: functional; procedure, shortened: as §1
NCI-H23 = experiment: Growth inhibition of human NCI-H23 cells measured after 48 hrs by sulforhodamine B assay; type: functional; procedure, shortened: as §1
SF-539 = experiment: Growth inhibition of human SF-539 cells measured after 48 hrs by sulforhodamine B assay; type: functional; procedure, shortened: as §1
SNB-75 = experiment: Growth inhibition of human SNB-75 cells measured after 48 hrs by sulforhodamine B assay; type: functional; procedure, shortened: as §1
A549 = experiment: Growth inhibition of human A549 cells measured after 48 hrs by sulforhodamine B assay; type: functional; procedure, shortened: as §1
OVCAR-5 = experiment: Growth inhibition of human OVCAR-5 cells measured after 48 hrs by sulforhodamine B assay; type: functional; procedure, shortened: as §1
NCI-H460 = experiment: Growth inhibition of human NCI-H460 cells measured after 48 hrs by sulforhodamine B assay; type: functional; procedure, shortened: as §1
MKN-1 = experiment: Growth inhibition of human MKN-1 cells measured after 48 hrs by sulforhodamine B assay; type: functional; procedure, shortened: as §1
OVCAR-4 = experiment: Growth inhibition of human OVCAR-4 cells measured after 48 hrs by sulforhodamine B assay; type: functional; procedure, shortened: as §1
[1] = Growth inhibition of human HBC5 cells measured after 48 hrs by sulforhodamine B assay; type: functional; procedure, shortened: as §1
MCF7 = experiment: Growth inhibition of human MCF7 cells measured after 48 hrs by sulforhodamine B assay; type: functional; procedure, shortened: as §1
DU-145 = experiment: Growth inhibition of human DU-145 cells measured after 48 hrs by sulforhodamine B assay; type: functional; procedure, shortened: as §1
DMS-273 = experiment: Growth inhibition of human DMS-273 cells measured after 48 hrs by sulforhodamine B assay; type: functional; procedure, shortened: as §1
SF-268 = experiment: Growth inhibition of human SF-268 cells measured after 48 hrs by sulforhodamine B assay; type: functional; procedure, shortened: as §1
OVCAR-8 = experiment: Growth inhibition of human OVCAR-8 cells measured after 48 hrs by sulforhodamine B assay; type: functional; procedure, shortened: as §1
[2] = target: T1, Protein deacetylase HDAC6 (Mus musculus, UniProt Q9Z2V5); experiment: Inhibition of mouse HDAC6 expressed in 293T cells using Ac-KGLGK(Ac)-MCA as substrate incubated for 30 mins in presence of 0.1 mM DTT by fluorescence plate reader assay; design: species or system HEK293T
T1 sequence (Q9Z2V5 whole entry): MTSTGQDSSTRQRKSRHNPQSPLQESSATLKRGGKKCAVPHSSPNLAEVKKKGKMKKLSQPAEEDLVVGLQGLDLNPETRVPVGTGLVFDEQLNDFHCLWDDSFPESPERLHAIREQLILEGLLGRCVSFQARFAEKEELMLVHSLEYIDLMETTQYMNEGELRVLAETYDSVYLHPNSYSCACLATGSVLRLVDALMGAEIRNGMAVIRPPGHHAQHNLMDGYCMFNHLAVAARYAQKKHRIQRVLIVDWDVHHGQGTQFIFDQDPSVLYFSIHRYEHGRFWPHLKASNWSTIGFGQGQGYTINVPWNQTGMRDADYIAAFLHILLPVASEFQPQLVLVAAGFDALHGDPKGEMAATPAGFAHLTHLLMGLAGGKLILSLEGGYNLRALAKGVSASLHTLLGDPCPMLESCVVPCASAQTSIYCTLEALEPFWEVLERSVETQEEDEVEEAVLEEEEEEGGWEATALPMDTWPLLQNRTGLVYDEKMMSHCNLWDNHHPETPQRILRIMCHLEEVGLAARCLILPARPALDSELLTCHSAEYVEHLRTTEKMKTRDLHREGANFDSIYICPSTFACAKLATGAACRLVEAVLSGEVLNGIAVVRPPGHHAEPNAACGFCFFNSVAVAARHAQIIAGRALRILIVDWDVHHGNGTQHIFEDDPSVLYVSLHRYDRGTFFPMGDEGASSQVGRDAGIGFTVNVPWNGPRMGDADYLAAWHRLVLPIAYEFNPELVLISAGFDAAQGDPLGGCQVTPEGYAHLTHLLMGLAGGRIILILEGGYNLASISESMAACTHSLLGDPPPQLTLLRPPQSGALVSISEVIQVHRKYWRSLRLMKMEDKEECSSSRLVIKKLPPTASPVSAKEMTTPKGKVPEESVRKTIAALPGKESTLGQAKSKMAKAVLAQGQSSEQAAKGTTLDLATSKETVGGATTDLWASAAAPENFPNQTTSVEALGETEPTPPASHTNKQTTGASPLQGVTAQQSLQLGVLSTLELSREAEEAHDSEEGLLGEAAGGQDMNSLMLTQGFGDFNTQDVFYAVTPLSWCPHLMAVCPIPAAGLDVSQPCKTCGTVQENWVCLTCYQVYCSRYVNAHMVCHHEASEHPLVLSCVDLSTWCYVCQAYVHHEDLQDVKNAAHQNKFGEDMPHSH
Procedure, shortened: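 HDAC enzyme assay run in the presence of 0.1 mM dithiothreitol (DTT); IC₅₀ determined.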

HCT-116 = experiment: Growth inhibition of human HCT-116 cells measured after 48 hrs by sulforhodamine B assay; type: functional; procedure, shortened: as §1
HT-29 = experiment: Growth inhibition of human HT-29 cells measured after 48 hrs by sulforhodamine B assay; type: functional; procedure, shortened: as §1
HCC 2998 = experiment: Growth inhibition of human HCC 2998 cells measured after 48 hrs by sulforhodamine B assay; type: functional; procedure, shortened: as §1
SF-295 = experiment: Growth inhibition of human SF-295 cells measured after 48 hrs by sulforhodamine B assay; type: functional; procedure, shortened: as §1
[3] = Growth inhibition of human HBC4 cells measured after 48 hrs by sulforhodamine B assay; type: functional; procedure, shortened: as §1
OVCAR-3 = experiment: Growth inhibition of human OVCAR-3 cells measured after 48 hrs by sulforhodamine B assay; type: functional; procedure, shortened: as §1
U-251 = experiment: Growth inhibition of human U-251 cells measured after 48 hrs by sulforhodamine B assay; type: functional; procedure, shortened: as §1
MKN-74 = experiment: Growth inhibition of human MKN-74 cells measured after 48 hrs by sulforhodamine B assay; type: functional; procedure, shortened: as §1
DMS-114 = experiment: Growth inhibition of human DMS-114 cells measured after 48 hrs by sulforhodamine B assay; type: functional; procedure, shortened: as §1
NCI-H522 = experiment: Growth inhibition of human NCI-H522 cells measured after 48 hrs by sulforhodamine B assay; type: functional; procedure, shortened: as §1
SK-OV-3 = experiment: Growth inhibition of human SK-OV-3 cells measured after 48 hrs by sulforhodamine B assay; type: functional; procedure, shortened: as §1
HCT-15 = experiment: Growth inhibition of human HCT-15 cells measured after 48 hrs by sulforhodamine B assay; type: functional; procedure, shortened: as §1
St-4 = experiment: Growth inhibition of human St-4 cells measured after 48 hrs by sulforhodamine B assay; type: functional; procedure, shortened: as §1
ACHN = experiment: Growth inhibition of human ACHN cells measured after 48 hrs by sulforhodamine B assay; type: functional; procedure, shortened: as §1
NCI-H226 = experiment: Growth inhibition of human NCI-H226 cells measured after 48 hrs by sulforhodamine B assay; type: functional; procedure, shortened: as §1
MDA-MB-231 = experiment: Growth inhibition of human MDA-MB-231 cells measured after 48 hrs by sulforhodamine B assay; type: functional; procedure, shortened: as §1
KM12 = experiment: Growth inhibition of human KM12 cells measured after 48 hrs by sulforhodamine B assay; type: functional; procedure, shortened: as §1
LOX IMVI = experiment: Growth inhibition of human LOX IMVI cells measured after 48 hrs by sulforhodamine B assay; type: functional; procedure, shortened: as §1
Histone deacetylase 1 = Histone deacetylase 1 (Homo sapiens, UniProt Q13547); experiment: Inhibition of human HDAC1 expressed in 293T cells using Ac-KGLGK(Ac)-MCA as substrate incubated for 30 mins in presence of 0.1 mM DTT by fluorescence plate reader assay; design: species or system HEK293T
MKN-45 = experiment: Growth inhibition of human MKN-45 cells measured after 48 hrs by sulforhodamine B assay; type: functional; procedure, shortened: as §1
MKN-28 = experiment: Growth inhibition of human MKN-28 cells measured after 48 hrs by sulforhodamine B assay; type: functional; procedure, shortened: as §1
[4] = Growth inhibition of human BSY1 cells measured after 48 hrs by sulforhodamine B assay; type: functional; conditions: BSY-1; procedure, shortened: as §1
[5] = Selectivity index, ratio of IC50 for mouse HDAC6 expressed in 293T cells to IC50 for human HDAC1 expressed in 293T cells using Ac-KGLGK(Ac)-MCA as substrate incubated for 30 mins in presence of 0.1 mM DTT by fluorescence plate reader assay; conditions: 0.5 h
Procedure, shortened: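 Ratio of HDAC6 IC₅₀ to HDAC1 IC₅₀, taken as selectivity for class I HDAC1 over class II HDAC6. Both enzyme assays were run in the presence of 0.1 mM DTT.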

Sequence of Histone deacetylase 1 (Q13547 whole entry): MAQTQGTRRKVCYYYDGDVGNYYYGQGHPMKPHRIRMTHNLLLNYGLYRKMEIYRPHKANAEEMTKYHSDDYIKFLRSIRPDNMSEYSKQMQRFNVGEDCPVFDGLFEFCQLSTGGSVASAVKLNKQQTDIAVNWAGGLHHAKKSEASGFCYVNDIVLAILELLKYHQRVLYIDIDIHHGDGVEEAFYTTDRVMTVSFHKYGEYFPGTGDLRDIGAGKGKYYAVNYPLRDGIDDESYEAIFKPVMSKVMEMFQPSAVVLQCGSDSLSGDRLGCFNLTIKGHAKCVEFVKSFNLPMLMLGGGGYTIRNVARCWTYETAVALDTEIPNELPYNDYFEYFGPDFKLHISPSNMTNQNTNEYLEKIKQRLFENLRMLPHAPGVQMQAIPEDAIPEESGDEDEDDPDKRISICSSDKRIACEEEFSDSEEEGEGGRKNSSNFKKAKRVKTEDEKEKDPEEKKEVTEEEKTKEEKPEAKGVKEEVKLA

C/C=C1\NC(=O)[C@H]2CSSCC/C=C/[C@H](CC(=O)N[C@H](C(C)C)C(=O)N2)OC(=O)CNC1=O
GI50 (SNB-78): 0.01 µM
GI50 (PC-3): 0.17 µM
GI50 (RXF 631): 0.23 µM
GI50 (MKN-7): 0.38 µM
GI50 (NCI-H23): 0.13 µM
GI50 (SF-539): 0.01 µM
GI50 (SNB-75): 0.01 µM
GI50 (A549): 0.052 µM
GI50 (OVCAR-5): 0.049 µM
GI50 (NCI-H460): 0.056 µM
GI50 (MKN-1): 0.073 µM
GI50 (OVCAR-4): 0.27 µM
GI50 [1]: 0.63 µM
GI50 (MCF7): 0.19 µM
GI50 (DU-145): 0.039 µM
GI50 (DMS-273): 0.23 µM
GI50 (SF-268): 0.11 µM
GI50 (OVCAR-8): 0.054 µM
IC50 [2]: 0.859 µM
GI50 (HCT-116): 0.026 µM
GI50 (HT-29): 0.042 µM
GI50 (HCC 2998): 0.032 µM
GI50 (SF-295): 0.28 µM
GI50 [3]: 0.17 µM
GI50 (OVCAR-3): 0.064 µM
GI50 (U-251): 0.12 µM
GI50 (MKN-74): 0.1 µM
GI50 (DMS-114): 0.043 µM
GI50 (NCI-H522): 0.01 µM
GI50 (SK-OV-3): 0.063 µM
GI50 (HCT-15): 20 µM
GI50 (St-4): 1.1 µM
GI50 (ACHN): 0.46 µM
GI50 (NCI-H226): 0.41 µM
GI50 (MDA-MB-231): 0.053 µM
GI50 (KM12): 0.045 µM
GI50 (LOX IMVI): 0.025 µM
IC50 (Histone deacetylase 1): 0.0047 µM
GI50 (MKN-45): 1.9 µM
GI50 (MKN-28): 1.4 µM
GI50 [4]: 0.2 µM
Ratio IC50 [5]: 182

CC(C)[C@H]1NC(=O)C[C@H]2/C=C/CCSSC[C@@H](NC1=O)C(=O)N[C@@H](C)C(=O)NCC(=O)O2
GI50 (SNB-78): 13 µM
GI50 (PC-3): 13 µM
GI50 (RXF 631): 100 µM
GI50 (MKN-7): 43 µM
GI50 (NCI-H23): 27 µM
GI50 (SF-539): 15 µM
GI50 (SNB-75): 14 µM
GI50 (A549): 18 µM
GI50 (OVCAR-5): 15 µM
GI50 (NCI-H460): 43 µM
GI50 (MKN-1): 14 µM
GI50 (OVCAR-4): 22 µM
GI50 [1]: 21 µM
GI50 (MCF7): 17 µM
GI50 (DU-145): 15 µM
GI50 (DMS-273): 47 µM
GI50 (SF-268): 17 µM
GI50 (OVCAR-8): 31 µM
IC50 [2]: 1.02 µM
GI50 (HCT-116): 11 µM
GI50 (HT-29): 12 µM
GI50 (HCC 2998): 13 µM
GI50 (SF-295): 51 µM
GI50 [3]: 17 µM
GI50 (OVCAR-3): 16 µM
GI50 (U-251): 17 µM
GI50 (MKN-74): 18 µM
GI50 (DMS-114): 15 µM
GI50 (NCI-H522): 1.7 µM
GI50 (SK-OV-3): 16 µM
GI50 (HCT-15): 100 µM
GI50 (St-4): 62 µM
GI50 (ACHN): 100 µM
GI50 (NCI-H226): 21 µM
GI50 (MDA-MB-231): 16 µM
GI50 (KM12): 15 µM
GI50 (LOX IMVI): 4.5 µM
IC50 (Histone deacetylase 1): 0.184 µM
GI50 (MKN-45): 100 µM
GI50 (MKN-28): 24 µM
GI50 [4]: 27 µM
Ratio IC50 [5]: 6
